The list is not random: actives were taken first. Their share in the collection is about 3.7%.
KCNQ1 pot: human KCNQ1 channel potentiation or activation; P51787; CHO-K1 KCNQ1, thallium flux FluxOR fluorescence; hits give high values; B-score at 10 µM; 310,000 compounds, 0.35% hits; AID 2648;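 active = fluorescence ratio B-score, a plate-corrected score, at least three library SD, with initial intensity B-score within 5 SD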
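assay system = CHO-K1 cells stably expressing KCNQ1 | medium = assay buffer, equal DMSO in all wells | timing = 37 °C overnight plating, 90-min dark dye load, 20-min compound pretreatment | measured by = kinetic FluxOR thallium fluorescence, 10-s 1-Hz baseline, 110-s post-stimulus read | measure = fluorescence change relative to baseline, converted to B score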
hERG rescue: compounds protecting human hERG from proarrhythmic drug block; CHO-hERG, FluxOR thallium flux, dofetilide IC70 present; Q12809; 310,000 compounds, 0.51% hits; activation (rescue from dofetilide block), less the hit threshold, % at 10 µM;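 active = activation above the mean of controls blocked by dofetilide plus 5 SD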;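 also: thallium influx through hERG after potassium depolarization seen as dye fluorescence rise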
Kir21 inh: Kir2.1 (mouse) channel inhibition; HEK293-Kir2.1, FluxOR thallium flux fluorescence; hits give low values; B-score at 10 µM; 310,000 compounds, 0.85% hits; AID 1672;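 active = fluorescence ratio B-score at or below minus 3 SD of library scores, with starting-brightness B-score within 2 SD, cut at about -4.2 in these data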;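 also: channel flux triggered by added potassium and thallium sulfate stimulus; B-score of peak minus minimum fluorescence over baseline after thallium stimulus; more negative B-score means stronger Kir2.1 block with less thallium influx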
KCNQ1 block: blocks the human KCNQ1 potassium channel | P51787 | CHO-K1 KCNQ1, FluxOR thallium flux fluorescence; hits give high values | B-score at 10 µM | 310,000 compounds, 1.3% hits | AID 2642;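 active = compounds whose thallium flux B-score, printed positive for inhibition, exceeds three library SD while starting fluorescence stays within three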;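 also: channel opened by potassium depolarization with thallium stimulus after 20 min compound exposure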
KCNK9 inh: blocks the human KCNK9 two-pore domain potassium channel; Q9NPC2; HEK293 KCNK9, FluxOR thallium flux fluorescence; hits give low values; B-score at 10 µM; 310,000 compounds, 1.2% hits; AID 488922;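 active = ratio B-score over 3 SD below the library mean, with starting fluorescence within 5 SD of its mean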;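 also: negative B-score means less thallium flux so channel inhibition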
KCNK3 block: human KCNK3 channel inhibition, primary screen | O14649 | CHO-KCNK3 thallium flux, FluxOR fluorescence; hits give low values | B-score at 10 µM | 340,000 compounds, 0.84% hits | AID 602410;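 active = B-score under library mean minus 4 SD, starting fluorescence ratio at most library mean plus 5 SD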;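 also: more negative B-score means stronger inhibition of thallium flux through KCNK3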
Target sequence (O14649 whole entry, looked up): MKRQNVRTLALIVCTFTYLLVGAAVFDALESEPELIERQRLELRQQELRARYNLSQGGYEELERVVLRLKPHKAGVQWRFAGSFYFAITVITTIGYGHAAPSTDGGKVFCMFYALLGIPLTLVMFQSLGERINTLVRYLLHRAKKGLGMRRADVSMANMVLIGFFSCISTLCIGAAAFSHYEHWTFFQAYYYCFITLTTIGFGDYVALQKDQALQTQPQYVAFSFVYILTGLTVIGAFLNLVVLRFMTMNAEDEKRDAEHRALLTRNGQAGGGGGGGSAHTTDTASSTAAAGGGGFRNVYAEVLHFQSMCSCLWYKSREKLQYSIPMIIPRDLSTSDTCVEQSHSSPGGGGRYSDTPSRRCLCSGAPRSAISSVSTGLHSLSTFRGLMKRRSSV
* hit, by the source's call; i = inactive; . = no result given.

SMILES	KCNQ1 pot	hERG rescue	Kir21 inh	KCNQ1 block	KCNK9 inh	KCNK3 block
COc1cccc(NC(=O)COC(=O)CCCC2=NS(=O)(=O)c3ccccc3N2)c1	i	-5.1	0.04	i	i	i
CCCCNCc1cc(Br)c(OCc2cccs2)c(OC)c1	i	-12.0	-11.5*	i	i	i
COc1ccc(S(=O)(=O)n2nc(-c3cc(OC)c(OC)c(OC)c3)cc2N)cc1OC	.	.	.	.	.	i
CCC(=O)c1ccc(OCC(=O)Nc2cccc(S(=O)(=O)N(C)c3ccccc3)c2)cc1	.	.	.	.	.	i
COc1ccccc1CNCC(c1ccccc1)c1ccccc1	i	-6.8	-8.48*	i	i	i
Cc1ccc(COc2ccc(CNCCCN3CCCCCC3=O)cc2)cc1	i	-14.4	-5.07*	i	i	i
CCc1ccc(C2C(C(=O)O)c3ccccc3C(=O)N2C)cc1 (stereo unspecified)	i	-2.5	0	i	i	i
Cc1ccc(SCCOCCN2CCc3ccccc3C2)cc1	i	-12.2	-4.62*	i	i	i
CC(Cc1ccccc1)C(=O)Nc1ccc(Br)cc1 (stereo unspecified)	i	-16.6	0.98	i	i	i
CCOc1ccccc1C(=O)N(Cc1sccc1C)C1CCS(=O)(=O)C1 (stereo unspecified)	i	-8.6	-1.07	i	i	i
CCOc1ccc(OCC)c(NC(=O)CN2CCN(c3cccc(C)c3)CC2)c1	i	-5.9	1.1	i	i	i
CC(C)[C@H](NC(=O)OC(C)(C)C)c1nnc(S(=O)(=O)Cc2c(F)cccc2Cl)o1	i	-16.9	-4.36*	i	i	i
COc1cc(/C=C2/C(=N)N3C(SC)=NSC3=NC2=O)ccc1OC(=O)c1ccco1	i	-2.0	-4.6*	i	i	i
O=C(CC(=O)c1ccccc1O)c1cccc(F)c1	37*	-0.2	0.27	i	i	i
Cc1ccc(C(C)C)c(OCCCCN2CCNCC2)c1	i	-8.3	-6.13*	i	i	i
Cc1cccc(Oc2ccc(NC(=O)c3ccccc3C(=O)O)cc2)c1C	i	5.6*	-0.48	i	i	i
CCOc1ccccc1NC(=O)CN1CCC(C(=O)c2ccc(F)cc2)CC1	i	-4.8	-0.13	i	-7.07*	i
CC(C)CN(CC(C)C)C(=S)Nc1ccc(Cl)cc1	i	-6.7	-0.18	i	i	i
COc1ccc(-c2[nH]ncc2CN(CCO)CC23CC4CC(CC(C4)C2)C3)c(OC)c1	i	-15.9	-5.59*	i	i	i
COc1ccc(NC(=O)c2nc[nH]c2C(=O)N2CCN(c3ccccc3)CC2)cc1	i	5.7*	0.02	i	i	i
CCCCN(CCCC)CC(O)CN(c1cc([N+](=O)[O-])ccc1OC)S(=O)(=O)c1ccccc1 (stereo unspecified)	i	-15.0	0.07	i	i	i
CCOC(=O)c1cnn(-c2nc3c(C)cccc3s2)c1C(F)(F)F	i	-10.3	0.96	i	-7.89*	i
C=CCCN(Cc1ccccc1)S(=O)(=O)c1cc(Br)ccc1Br	.	.	.	.	.	i
Cc1ccccc1C(=O)NNC(=S)NC(=O)c1cccs1	i	-8.5	-0.2	i	i	i
O=C1C=CC(=O)N1Cc1ccccn1	.	.	.	.	.	i
SMILES	KCNQ1 pot	hERG rescue	Kir21 inh	KCNQ1 block	KCNK9 inh	KCNK3 block
O=C(O)c1ccc(N2CC3CC(C2)c2cccc(=O)n2C3)c(NC(=S)Nc2ccc(Br)cc2)c1 (stereo unspecified)	i	-18.2	-0.79	6*	i	i
CC(C)Sc1nc(C(F)(F)F)cc(=O)n1-c1ccccc1	i	-13.8	-4.36*	i	i	i
Cc1ccc(C(=O)Nc2nc(-c3ccccn3)cs2)o1	i	-6.6	-2.1	i	i	i
CCOc1cc(CNc2ccc(N3CCOCC3)cc2)cc(Br)c1OCC	i	-8.0	-0.08	i	i	i
O=c1c2cc(Br)ccc2nc(-c2ccc([N+](=O)[O-])cc2)n1O	26*	16.3*	0.35	i	i	i
COc1ccc(C(=O)/C=C/c2cccc(OCc3ccccc3)c2)cc1CSCC(=O)O	i	-33.3	-6.23*	i	i	i
O=C(Nc1ccc2c(c1)C(=O)OC2)c1ccccc1Cl	i	-9.2	-0.82	i	i	i
Cc1c(NC(=O)c2ccc3c(c2)OCO3)cccc1-c1nc2ccccc2o1	i	6.0*	-0.31	i	i	i
CCc1cc(C(c2cccc(OC)c2)N2CCOCC2)c(NC(=O)c2ccccc2)s1 (stereo unspecified)	i	-14.0	0.01	i	i	i
C=C(C)CSc1cc(C)c(C#N)c2nc3ccccc3n12	i	-25.5	-0.89	6*	i	i
Cc1ccc2oc(=O)c3cc(C(=O)N4CCN(C(=O)c5ccco5)CC4)sc3c2c1	i	-9.6	0.02	i	i	.
COc1ccc(/C=N/NC(=O)c2cccc(C(=O)N/N=C/c3ccc(OC)c(OC)c3)n2)cc1OC	i	-9.4	-0.01	i	i	i
O=C(N/N=C/c1cn(-c2ccccc2)nc1-c1cccs1)c1ccc(Cl)cc1	i	-14.8	-2.28	i	i	i
Cc1cccc(NC(=S)NC(=O)c2cc(-c3ccccc3)nc3ccccc23)c1	18*	6.1*	0.96	i	i	i
CCc1ccccc1S(=O)(=O)c1c(C)cc(C)nc1Cl	i	-5.5	-3.52	i	i	i
Cc1ccc(-c2nc(N)s[n+]2-c2ccccc2)cc1	i	10.4*	-3.56	i	i	i
O=S1(=O)CCOCCN1Cc1ccc(Cl)cc1Cl	i	-2.1	-0.95	i	i	.
Clc1ccc(C(c2ccccc2Cl)C(Cl)Cl)cc1 (stereo unspecified)	.	.	.	.	.	-8.93*
COc1cccc(N=Nc2ccc3cccnc3c2O)c1	9*	-7.6	0	i	i	i
O=C(CC1C(=O)NCCN1CC1CCCCC1)NCCCN1CCOCC1 (stereo unspecified)	i	-8.2	-0.52	i	i	i
CC(NC(=O)COc1ccc(S(=O)(=O)N2CCCC2)cc1)c1ccccc1 (stereo unspecified)	i	-1.9	-0.9	i	i	i
Cc1ccc(C23CC4CC(CC(CN)(C4)C2)C3)cc1	i	-9.3	-5.9*	i	i	i
CCCOc1ccc(OCCOCCN2CCc3ccccc3C2)cc1	i	-9.7	-10.1*	i	i	i
Cc1ccc(Nc2cc(C)nn2-c2nc(C)cc(=O)[nH]2)cc1	32*	20.4*	0	i	i	i

Screens as filed in PubChem BioAssay.
